Assays:
MT4 = experiment: Cytotoxic dose in MT-4 cells; type: functional; conditions: Homo sapiens, read-out: CD50 (the source's name)
[1] = target: Human immunodeficiency virus type 1 reverse transcriptase (Human immunodeficiency virus 1) (UniProt Q72547); experiment: Selectivity index is the […] values against inhibition of HIV-1 in MT-4 cells; type: functional, cell-based; conditions: MT4
How it was run: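 Selectivity index is CD50 (50% viability reduction of uninfected MT-4 cells) divided by ED50 (50% protection of HIV-infected MT-4 cells against cytopathic effect). Both come from parallel assays.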

[2] = target: Human immunodeficiency virus type 1 reverse transcriptase (Human immunodeficiency virus 1) (UniProt Q72547); experiment: Inhibitory activity against HIV-1 replication in MT-4 cells; type: functional, cell-based; conditions: MT4
How it was run: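 HTLV-IIIB strain of HIV in MT-4 cells, run in parallel with cytotoxicity on uninfected MT-4 cells. The read-out is protection of infected cells from virus-induced cytopathic effect. ED50 is the dose giving 50% protection.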

Row | SMILES | CC50 (MT4) [µM] | SI [1] | ED50 [2] [µM]
1 | Cc1cn([C@H]2C=C(F)[C@@H](CO)O2)c(=O)[nH]c1=O | 240 | 22 | 11
2 | COc1ccn([C@H]2C[C@H](F)[C@@H](CO)O2)c(=O)n1 | 348 | 7.6 | 46
3 | OC[C@H]1O[C@@H](n2cnc3c(O)ncnc32)C[C@@H]1F | 500 | 1 | 484
4 | O=c1ccn([C@H]2C[C@H](F)[C@@H](CO)O2)c(=O)[nH]1 | 16 | 400 | 0.04
5 | [N-]=[N+]=N[C@H]1C[C@H](n2c(Br)nc3c(N)ncnc32)O[C@@H]1CO | 409 | < 1 | > 500
6 | [N-]=[N+]=N[C@H]1C[C@H](n2cnc3c(O)ncnc32)O[C@@H]1CO | 15 | < 2 | > 8
7 | Nc1ncnc2c1ncn2[C@H]1CC[C@@H](CO)O1 | 890 | 139 | 6.4
8 | O=c1[nH]c(=O)n([C@H]2C[C@H](F)[C@@H](CO)O2)cc1Br | 24 | 59 | 0.41
9 | Cc1cn([C@H]2C[C@H](F)[C@@H](CO)O2)c(=O)[nH]c1=O [ALOVUDINE] | 0.197 | 197 | 0.001
10 | Nc1ncnc2c1nc(Br)n2[C@H]1CC[C@@H](CO)O1 | 500 | 1 | 484
11 | Cc1cn([C@@H]2O[C@H](CO)C[C@H]2F)c(=O)nc1N | > 500 | – | > 500
12 | [N-]=[N+]=N[C@H]1C[C@H](n2cnc3c(N)ncnc32)O[C@@H]1CO | – | – | 5
13 | Cc1cn([C@H]2C[C@H](F)[C@@H](CO)O2)c(=O)nc1N | 7.7 | 4.5 | 1.7
14 | Cc1cn([C@@H]2O[C@H](CO)C[C@@H]2F)c(=O)[nH]c1=O | > 500 | – | > 500
15 | O=c1[nH]c(=O)n([C@H]2C[C@H](F)[C@@H](CO)O2)cc1Cl [RALURIDINE] | 535 | 1410 | 0.38
16 | Cc1cn([C@H]2C[C@H](N=[N+]=[N-])[C@@H](CO)O2)c(=O)[nH]c1=O [ZIDOVUDINE] | 4.8 | 1600 | 0.003
17 | O=c1[nH]c(=O)n([C@H]2C[C@H](F)[C@@H](CO)O2)cc1F | 40 | < 2 | > 20
18 | Cc1cn([C@@H]2O[C@H](CO)C[C@H]2F)c(=O)[nH]c1=O | > 500 | > 9.4 | 53
19 | Nc1ccn([C@@H]2O[C@H](CO)C[C@@H]2F)c(=O)n1 | 117 | 12 | 9.8
20 | O=c1[nH]c(=O)n([C@H]2C[C@H](F)[C@@H](CO)O2)cc1I | 2.17 | 13.6 | 0.16
21 | Nc1ncnc2c1ncn2[C@H]1C[C@H](F)[C@@H](CO)O1 | 557 | 11.1 | 50
